Measured values as given in ChEMBL document CHEMBL1151733, “Pirinixic acid derivatives as novel dual inhibitors of microsomal prostaglandin E2 synthase-1 and 5-lipoxygenase” (J Med Chem, 2008).
Values belong to the compound of their own block, whether it stands above or below them. Activity calls are given as the source filed them. The calls are words filed in the database; no cut-off is given here.

Columns and labels:
[1] = biological target: T1, Polyunsaturated fatty acid 5-lipoxygenase (Homo sapiens) (UniProt P09917); assay: Inhibition of 5-LO in human PMNL cells at 10 uM relative to control; format: cell-based
T1 sequence (whole entry): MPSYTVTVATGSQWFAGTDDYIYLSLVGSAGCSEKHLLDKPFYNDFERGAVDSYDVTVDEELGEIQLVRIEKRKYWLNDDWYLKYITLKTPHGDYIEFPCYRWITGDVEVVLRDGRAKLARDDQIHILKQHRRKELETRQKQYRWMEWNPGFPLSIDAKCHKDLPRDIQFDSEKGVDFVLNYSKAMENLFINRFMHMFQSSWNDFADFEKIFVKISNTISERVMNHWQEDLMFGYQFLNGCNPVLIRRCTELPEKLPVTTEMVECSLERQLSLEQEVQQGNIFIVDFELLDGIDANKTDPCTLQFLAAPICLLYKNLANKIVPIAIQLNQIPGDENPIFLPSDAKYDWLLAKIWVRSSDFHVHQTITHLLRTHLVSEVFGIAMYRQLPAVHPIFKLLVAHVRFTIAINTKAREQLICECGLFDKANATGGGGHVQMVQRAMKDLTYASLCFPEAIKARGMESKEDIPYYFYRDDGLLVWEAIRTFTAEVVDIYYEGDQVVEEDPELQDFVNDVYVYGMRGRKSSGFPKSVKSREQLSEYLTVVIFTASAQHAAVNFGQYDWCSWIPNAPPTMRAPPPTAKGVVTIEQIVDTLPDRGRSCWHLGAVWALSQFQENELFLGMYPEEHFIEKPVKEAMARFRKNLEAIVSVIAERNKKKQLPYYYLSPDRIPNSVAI
Summary of the method: (§1)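 Freshly isolated human PMNL from leukocyte concentrates of healthy donors, 5 × 10⁶ cells/mL in PBS pH 7.4 with 1 mg/mL glucose and 1 mM CaCl₂. Preincubated with compound 15 min at RT, then stimulated with 2.5 µM A23187 plus 20 µM AA for 10 min at 37 °C. Stopped with methanol; LTB₄, its all-trans isomers and 5-H(P)ETE quantified by HPLC with PGB₁ internal standard.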

[2] = biological target: T2, Prostaglandin G/H synthase 2 (Homo sapiens, UniProt P35354); assay: Inhibition of human recombinant COX2
T2 sequence (P35354 whole entry): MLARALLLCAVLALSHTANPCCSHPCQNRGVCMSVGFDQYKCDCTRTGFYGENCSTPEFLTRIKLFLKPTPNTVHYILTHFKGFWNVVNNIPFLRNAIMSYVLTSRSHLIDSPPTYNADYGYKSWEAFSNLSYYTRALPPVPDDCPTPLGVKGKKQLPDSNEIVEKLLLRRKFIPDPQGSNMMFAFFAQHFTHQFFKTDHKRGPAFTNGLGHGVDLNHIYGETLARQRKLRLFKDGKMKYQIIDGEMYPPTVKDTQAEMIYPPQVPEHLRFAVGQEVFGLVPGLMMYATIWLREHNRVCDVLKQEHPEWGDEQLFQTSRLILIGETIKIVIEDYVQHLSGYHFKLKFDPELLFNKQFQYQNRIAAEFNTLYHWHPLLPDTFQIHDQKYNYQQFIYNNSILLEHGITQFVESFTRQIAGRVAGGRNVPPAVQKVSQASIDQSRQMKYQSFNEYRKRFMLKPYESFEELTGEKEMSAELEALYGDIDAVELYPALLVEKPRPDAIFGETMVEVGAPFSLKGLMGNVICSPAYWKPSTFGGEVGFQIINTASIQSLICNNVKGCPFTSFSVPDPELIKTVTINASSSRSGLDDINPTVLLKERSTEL
Summary of the method: (§2)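 Ovine COX-1 (50 units) or human recombinant COX-2 (20 units) in 100 mM Tris pH 8 with 5 mM glutathione, 5 µM hemoglobin and 100 µM EDTA. Compound preincubation 5 min at 4 °C, then prewarming 60 s at 37 °C. AA added at 5 µM for COX-1 or 2 µM for COX-2, reacted 5 min at 37 °C. 12-HHT extracted and quantified by HPLC. Mean ± SE, n = 3.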

[3] = biological target: T3, Prostaglandin E synthase (Homo sapiens) (UniProt O14684); details: A549, 33 uM
T3 sequence (whole entry): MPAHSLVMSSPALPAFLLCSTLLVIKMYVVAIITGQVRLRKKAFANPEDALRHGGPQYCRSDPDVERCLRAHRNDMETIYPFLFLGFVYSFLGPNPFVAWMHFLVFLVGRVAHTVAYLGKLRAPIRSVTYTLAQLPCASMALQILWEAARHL

[4] = biological target: T4, Polyunsaturated fatty acid 5-lipoxygenase (Homo sapiens, UniProt P09917); assay: Inhibition of 5-LO in PMNL cells; format: cell-based; summary of the method: as §1
T4 sequence (P09917 whole entry): T1 sequence (whole entry)

[5] = biological target: T3, Prostaglandin E synthase (Homo sapiens); assay: Inhibition of PGES1 in human A549 cell microsome assessed as PGE2 formation at 10 uM by cell-free assay relative to control; design: scale not given: the % may be the effect or the level left
Summary of the method: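 Microsomes from A549 cells grown with IL-1β (1 ng/mL, 72 h), diluted in 0.1 M potassium phosphate pH 7.4 with 2.5 mM glutathione. Compound or DMSO added 15 min before PGH₂ (20 µM final). Reaction ran 1 min at 4 °C and was stopped with FeCl₂/citric acid. PGE₂ isolated by C18 SPE, then RP-HPLC with UV at 195 nm against 11β-PGE₂ internal standard.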

[6] = biological target: T5, Prostaglandin G/H synthase 1 (Ovis aries, UniProt P05979); assay: Inhibition of ovine COX1; summary of the method: as §2
T5 sequence (P05979 whole entry): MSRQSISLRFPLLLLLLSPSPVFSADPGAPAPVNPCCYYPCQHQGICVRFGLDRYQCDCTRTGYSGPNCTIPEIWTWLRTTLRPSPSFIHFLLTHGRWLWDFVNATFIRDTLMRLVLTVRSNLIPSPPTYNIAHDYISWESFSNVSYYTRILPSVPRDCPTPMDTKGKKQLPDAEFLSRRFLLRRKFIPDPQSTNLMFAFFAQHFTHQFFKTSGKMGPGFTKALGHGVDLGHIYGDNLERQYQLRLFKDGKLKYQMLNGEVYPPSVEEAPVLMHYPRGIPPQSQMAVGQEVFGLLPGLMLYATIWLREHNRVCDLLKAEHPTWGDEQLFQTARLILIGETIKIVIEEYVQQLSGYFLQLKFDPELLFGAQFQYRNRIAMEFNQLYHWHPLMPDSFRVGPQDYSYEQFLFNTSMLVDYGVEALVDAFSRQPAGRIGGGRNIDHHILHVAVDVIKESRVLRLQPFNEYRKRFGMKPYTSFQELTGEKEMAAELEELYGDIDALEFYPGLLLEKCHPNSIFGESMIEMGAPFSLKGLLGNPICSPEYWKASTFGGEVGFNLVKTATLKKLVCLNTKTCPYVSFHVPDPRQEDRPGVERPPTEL

[7] = biological target: T3, Prostaglandin E synthase (Homo sapiens); assay: Inhibition of mPGES1 in human A549 cells assessed as inhibition of IL-1-beta-induced PGE2 formation at 5 uM by cell-intact assay; format: cell-based
Summary of the method: (§3)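 A549 cells stimulated with IL-1β for 72 h; 2 × 10⁶ cells in 0.5 mL PBS with 1 mM CaCl₂, preincubated with compound 10 min at 37 °C. Stimulated with 2.5 µM A23187, 1 µM AA and [³H]AA (18.4 kBq) for 15 min at 37 °C. Supernatant acidified; [³H]PGE₂ separated by SPE/RP-HPLC and counted by scintillation. Vehicle 0.1% DMSO; mean ± SE, n = 3.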

[8] = biological target: T3, Prostaglandin E synthase (Homo sapiens); assay: Inhibition of mPGES1 in human A549 cells assessed as inhibition of IL-1-beta-induced PGE2 formation at 10 uM by cell-intact assay; format: cell-based; summary of the method: as §3
[9] = biological target: T6, Prostaglandin G/H synthase 1 (Ovis aries) (UniProt P05979); assay: Inhibition of ovine COX1 assessed as remaining activity at 10 uM relative to control; summary of the method: as §2
T6 sequence (whole entry): T5 sequence (P05979 whole entry)

Compound: CC(C)c1ccc2c(c1)c(SC(C)(C)C)c(CC(C)(C)C(=O)O)n2Cc1ccc(Cl)cc1
Activity [1]: inactive
IC50 [2]: > 10 µM
inhibition [3]: 63%
IC50 [4]: 90 nM
Activity [5]: 26%
IC50 [6]: > 10 µM

Activity [7]: Active
Compound: Cc1ccc(-c2cc(C(F)(F)F)nn2-c2ccc(S(N)(=O)=O)cc2)cc1

Activity [8]: Active
Activity [9]: 19%
Compound: COc1ccc2c(c1)c(CC(=O)O)c(C)n2C(=O)c1ccc(Cl)cc1
